Bioassay records deposited in PubChem BioAssay by Sanford-Burnham Center for Chemical Genomics.
PMI act satM6P: PMI (human) activation, high substrate; P34949; coupled PMI enzyme assay, resazurin fluorescence, 20 min; hits give high values; 1 = untreated enzyme, 0 = substrate-free blank; activation factor at 20 µM; hit rate 0.34% among 190,000; AID 1216;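 active = activation factor of 2 or more at 20 µM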
Target sequence (P34949 whole entry, looked up): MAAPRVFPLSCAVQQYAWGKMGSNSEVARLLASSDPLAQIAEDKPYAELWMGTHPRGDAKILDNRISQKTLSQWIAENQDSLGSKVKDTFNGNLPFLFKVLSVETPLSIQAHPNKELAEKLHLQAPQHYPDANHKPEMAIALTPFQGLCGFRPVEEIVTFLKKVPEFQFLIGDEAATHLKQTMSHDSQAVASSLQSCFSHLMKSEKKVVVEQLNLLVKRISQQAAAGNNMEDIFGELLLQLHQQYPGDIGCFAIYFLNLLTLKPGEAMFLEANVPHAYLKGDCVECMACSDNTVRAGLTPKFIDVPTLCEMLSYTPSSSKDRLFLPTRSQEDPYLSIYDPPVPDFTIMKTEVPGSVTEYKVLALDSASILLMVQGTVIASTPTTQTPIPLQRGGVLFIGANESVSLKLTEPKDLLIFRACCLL
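Test system: human phosphomannose isomerase with PGI, G6PDH, diaphorase coupling enzymes; amount: 15 ng/mL PMI; incubation: enzyme reaction with compound 20 min at room temperature; technique: resorufin fluorescence (Ex 544/Em 590 nm) from resazurin via diaphorase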
Diaph inh CS: inhibits diaphorase or chemically oxidizes, flagging diaphorase assay artifacts; diaphorase resazurin-to-resorufin fluorescence, NADH, 16 min; bacterial (C. kluyveri) enzyme, not human; inhibition, % at 20 µM; hit rate 0.69% among 190,000; AID 1217;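 active = primary screen inhibition at 20 µM above a set limit, cut at about 50% in these data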
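Benchmarks: positive control wells lacking NADH, neutral wells with DMSO only. System: bacterial diaphorase enzyme (C. kluyveri). Input: 0.14 U/mL diaphorase, enzyme working solution. Detection: resorufin fluorescence, excitation 544 nm, emission 590 nm. Times: 16-min room-temperature incubation before reading.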
Diaph act CS: diaphorase activation or chemical reduction counter-screen | Diaphorase/resazurin coupled assay, resorufin fluorescence, 16 min; hits give high values; 1 = vehicle wells, 0 = NADH-free wells | activation factor at 20 µM | hit rate 0.005% among 190,000 | AID 1229;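 active = diaphorase activity raised at least twofold by the compound at 20 µM; inactive = activation factor below 2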
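Material: purified diaphorase enzyme from Clostridium kluyveri / Medium: HEPES pH 7.4 buffer with MgCl2 and Tween 20 / Schedule: enzyme reaction of 16 min at room temperature / Measured by: resorufin fluorescence, excitation 544 nm, emission 590 nm / Evaluation: rise in resorufin formation, marking diaphorase activation or chemical reduction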
G6PDH CS: counter-screen for G6PDH assay hits: L. mesenteroides G6PDH inhibition. Purified L. mesenteroides G6PDH, diaphorase/resazurin coupled fluorescence, 45 min. inhibition, % at 5 µM. hit rate 0.12% among 200,000. AID 1020; in the data active = inhibition above about 50%
PMI activator: activators of human phosphomannose isomerase. purified human PMI, coupled resazurin fluorescence, 20 min; hits give high values; 1 = vehicle control, 0 substrate-free wells. hit rate 0.005% among 190,000. activation factor at 20 µM. AID 1214. P34949;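 active = activation factor of 2 or more at 20 µM, relative to plate controls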
Numbers stand for hits; i = inactive; nt = not tested or not shown. This is a sample that favours compounds with a hit; in the whole collection about 1.1% have one here.

SMILES | PMI act satM6P | Diaph inh CS | Diaph act CS | G6PDH CS | PMI activator
CC(=O)c1ccc2c(c1)C1C=CCC1C(C(=O)O)N2 (stereo unspecified) | i | 77.1 | i | i | i
COc1ccc(/C=N/n2c(-c3cccs3)n[nH]c2=S)cc1 | i | 64.3 | i | i | i
CC(=O)Nc1ccc(C(=O)OCC(=O)N(Cc2ccccc2)C(C)(C)C)cc1 | i | 54 | i | i | i
CC(C)CC(NS(=O)(=O)c1cccc(C(=O)O)c1)C(=O)O (stereo unspecified) | i | i | i | i | i
Cn1c(CCc2nc3ccccc3[nH]2)nnc1SCC#N | nt | nt | nt | i | nt
CN(Cc1ccccc1)C(=O)COC(=O)C1CCN(S(=O)(=O)c2cccs2)CC1 | i | i | i | i | i
C=C(C)C1CC=C(C)/C(=N\NC(=S)Nc2ccc(C)cc2)C1 (stereo unspecified) | i | 66.0 | i | i | i
CCN(CC)S(=O)(=O)c1cccc(-c2n[nH]c(=S)n2/N=C/c2ccc(OC(F)F)cc2)c1 | i | 52.9 | i | i | i
CCOCC(=O)Nc1cc(Cl)c(OC)cc1OC | i | i | i | i | i
COc1ccc(C(NC(C)=O)c2cc(Cl)c3cccnc3c2O)cc1OC (stereo unspecified) | i | 66 | i | i | i
Cc1ccc(Cl)cc1NC(=S)N(CCCN1CCN(C)CC1)Cc1ccco1 | i | i | i | i | i
COc1cc([N+](=O)[O-])cc(/C=N/NC(=O)c2ccc(C)nc2)c1O | i | i | i | i | i
Cc1ccc(O)c(C=Nc2ccc3[nH]ncc3c2)c1 | i | 60.8 | i | i | i
O=C1CN(C(=O)COC(=O)CNS(=O)(=O)/C=C/c2ccccc2)c2ccccc2N1 | i | i | i | i | i
CCOc1ccc(N(CC(=O)N/N=C/c2ccc(OC(C)C)cc2)S(C)(=O)=O)cc1 | i | i | i | i | i
CC1=NN(c2ccc(S(=O)(=O)O)cc2C)C(=O)C1 | 2.4 | i | i | i | i
COc1cc(/C=C(\C#N)c2nc3ccccc3s2)cc([N+](=O)[O-])c1O | i | 85.4 | i | i | i
O=C1CCCc2c1sc1nc3n(c(=O)c21)CCCCC3 | i | i | i | i | i
Fc1ccccc1/C=C1\CCCC2=C1NC(=S)NC2c1ccccc1F (stereo unspecified) | 2.2 | i | i | i | i
O=C(CNc1cccc2ccccc12)N/N=C/c1ccc(C(=O)O)cc1 | i | i | i | i | i
CC1(C)Cc2c(C#N)c(N3CCCC3)nc(-c3ccco3)c2CO1 | i | 55 | i | i | i
O=c1c2ccccc2sn1-c1nccs1 | i | 51.3 | i | i | i
c1ccc2c(-c3[nH]ncc3CNCCCn3ncc4ccccc43)cccc2c1 | i | i | i | i | i
COc1ccc(S(=O)(=O)c2nnn(-c3cccc(Cl)c3)c2N)cc1 | i | i | i | i | i
CNC1=C([N+](=O)[O-])CC([N+](=O)[O-])=C(N2CCNCC2)N1C | i | i | i | i | i
SMILES | PMI act satM6P | Diaph inh CS | Diaph act CS | G6PDH CS | PMI activator
Cc1cc(/C=c2/sc3nc4ccccc4n3c2=O)c(C)n1-c1ccccn1 | i | 52.1 | i | i | i
Nc1ccc2c(c1)OC1(CCCC1)O2 | i | 52 | i | i | i
Cc1[nH]c2ccccc2c1C(=O)C(=O)NCc1ccco1 | i | i | i | i | i
Cc1ccc2c(CN3CCCc4ccccc43)cc(=O)oc2c1C | 2.3 | i | i | i | i
CCOP(=O)(OCC)c1nc(/C=C/c2ccccc2)oc1NCc1ccc(OC)cc1 | i | 51.9 | i | i | i
CCC(=O)N1CCc2cc(S(=O)(=O)CCC(=O)Nc3cccc(C)n3)ccc21 | i | i | i | i | i
O=C(N/N=C/c1ccco1)c1cccc(N2Cc3ccccc3C2)c1 | i | 60 | i | i | i
CCCCC[n+]1ccn(C2=C([O-])c3ccccc3C(=O)/C2=N\S(=O)(=O)c2ccccc2)c1 | i | i | i | 54.9 | i
Nc1ccc2[nH]ncc2c1 | i | 58 | i | i | i
CCOc1cc(CNc2ccc3[nH]c(=O)[nH]c3c2)ccc1OCC(=O)NC(C)(C)C | i | 66.1 | i | i | i
CCOP(=O)(OCC)c1nc(-c2cccc3ccccc23)oc1NCc1ccc(OC)cc1 | i | i | i | i | i
CC(=O)N1CCN(C(=O)COc2ccc(Br)cc2)CC1 | i | i | i | i | i
COc1cc(CO)cc(Br)c1OCC(=O)Nc1cccc2ccccc12 | i | i | i | i | i
O=C(Nc1cc(C(=O)N2CCOCC2)ccc1N1CCCC1)c1cccs1 | 2.1 | i | i | i | i
CCC(C)(C)NC(=O)c1cc(S(=O)(=O)N2CCCCC2)ccc1N1CCOCC1 | i | i | i | i | i
O=C(/C=C/c1ccccc1[N+](=O)[O-])NCc1ccncc1 | i | i | i | i | i
C/C(=N\Nc1cccc(Cl)c1)c1ccc(-n2ccnc2)cc1 | 2.6 | i | i | i | i
Cc1cccc(Cn2nnc3c2C(=O)c2ccccc2C3=O)c1 | i | i | i | 54.1 | i
CN1C=C/C(=C\c2cc[n+](C)c3ccccc23)c2ccccc21 | i | 55 | i | 60 | i
COc1ccc(N/C(=C(/C(Cl)=C(Cl)Cl)[N+](=O)[O-])n2nnc3ccccc32)cc1 | i | i | i | i | i
COC(=O)c1cccc(NC(=S)N2CCN(c3ccccc3F)CC2)c1 | i | i | i | i | i
Cc1ccc2c(c1)C1C=CCC1C(C(=O)O)N2 (stereo unspecified) | i | 63.0 | i | i | i
O=C(Cn1ccc([N+](=O)[O-])n1)Nc1ccccn1 | i | i | i | i | i
Cc1c(C(C)(C)C)c(C=S)n2ccccc12 | 2 | i | i | i | i
O=C(O)CCCNC(=O)OCc1ccccc1 | i | i | i | i | i
C=CCN1C(=O)C2(NNc3ccccc3O2)c2ccccc21 (stereo unspecified) | i | i | i | i | i
Cc1oc2c(c1C(=O)c1ccc(Cl)cc1)C(=O)C(=O)c1ccccc1-2 | i | 60 | i | 60 | i
COc1ccc(Nc2nnc(SCC3CCCO3)s2)cc1 (stereo unspecified) | i | i | i | i | i
O=C1c2sc3nc4n(c(=O)c3c2CCC1Br)CCCCC4 (stereo unspecified) | i | 62.5 | i | i | i
